Data: ChEMBL document CHEMBL2062368, “The cell adhesion and proliferation activities of a peptide derived from human tenascin-C are dependent on two Ile residues” (Bioorg Med Chem, 2012)
Activity calls are given as the source filed them. The rule behind the calls is not given here.

What was measured:
Type in all cases: cell-based
Conditions in all cases: NIH3T3
[1] = target: T1, Syndecan-4 (Mus musculus) (UniProt O35988); assay: Binding affinity to syndecan 4 in mouse NIH/3T3 cells assessed as stimulation of beta 1 integrin-mediated cell adhesion at 50 ug/ml […] by microscopic analysis
T1 sequence (whole entry): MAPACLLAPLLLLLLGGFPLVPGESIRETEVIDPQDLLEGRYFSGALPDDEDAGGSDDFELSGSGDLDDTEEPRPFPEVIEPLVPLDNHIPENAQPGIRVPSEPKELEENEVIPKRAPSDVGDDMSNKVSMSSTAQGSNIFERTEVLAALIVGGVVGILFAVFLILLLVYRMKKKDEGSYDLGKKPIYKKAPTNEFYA
How it was run: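 Wells coated with fibronectin at 37 °C, blocked with BSA. NIH-3T3 cell suspension plus peptide (50 µg/ml) or PBS control incubated 1 h at 37 °C. Non-adhered cells washed off; attached cells counted by microscope in 4 independent fields. Mean ± S.E. of triplicate measurements.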

[2] = target: T1, Syndecan-4 (Mus musculus); assay: Binding affinity to syndecan 4 in mouse NIH/3T3 cells assessed as stimulation of beta 1 integrin-mediated cell spreading at 50 ug/ml […] by microscopic analysis
How it was run: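 Fibronectin-coated, BSA-blocked wells; NIH-3T3 cells incubated with peptide (50 µg/ml) or PBS control for 1 h at 37 °C, then washed. Spread cells counted under a microscope in 4 independent fields; mean ± S.E. of triplicates.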

[3] = target: T1, Syndecan-4 (Mus musculus); assay: Binding affinity to syndecan 4 in mouse NIH/3T3 cells assessed as induction of cell proliferation at 25 to 50 ug/ml after 2 days by MTT assay
How it was run: (§1)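 NIH-3T3 cells with peptide at 25 and 50 µg/ml on fibronectin-coated, BSA-blocked wells, 2 days at 37 °C. MTT (0.5 mg/ml in phenol-red-free RPMI-1640) added for a further 3 h. Dye solubilized in acidic isopropanol (0.04 M HCl), absorbance read at 570 nm minus 650 nm background.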

[4] = target: T1, Syndecan-4 (Mus musculus); assay: Binding affinity to syndecan 4 in mouse NIH/3T3 cells assessed as increase in cell proliferation at 25 to 50 ug/ml after 2 days by MTT assay relative to TNIIIA2 peptide; how it was run: as §1

Row | Substance | Activity [1] | Activity [2] | Activity [3] | fold change (FC) [4]
1 | H-RSTDLPGLKAATHYTIAIRGVKC-OH | Active | – | – | –
2 | H-RSTDLPGLAAATHYTITIRGVKC-OH | inactive | inactive | – | 2
3 | H-RSTDLPGLKAATHYTITIRGVKC-OH | Active | Active | Active | –
4 | H-RSTDLPGLKAATHYTITARGVKC-OH | Active | inactive | inactive | –
5 | H-ASTDLPGLKAATHYTITIRGVKC-OH | inactive | inactive | – | 2

Continued, values first:

Row | Activity [1] | Activity [2] | Activity [3] | fold change (FC) [4] | Substance
6 | Active | – | – | – | H-RSTDLPGLKAATHYAITIRGVKC-OH
7 | Active | inactive | inactive | – | H-RSTDLPGLKAATHYTATIRGVKC-OH
8 | inactive | inactive | Active | – | H-RSTDLPGLKAATHYTITIAGVKC-OH
9 | Active | inactive | – | – | H-RSTDLPGLKAATHATITIRGVKC-OH
